Source: ChEMBL document CHEMBL1123885, “Analogues of 3-ethyl-3-(4-pyridyl)piperidine-2,6-dione as selective inhibitors of aromatase: derivatives with variable 1-alkyl and 3-alkyl substituents” (J Med Chem, 1987)

Columns and labels:
[1] = Partition coefficient (logP); format: physicochemical; conditions: octanol/water
[2] = target: T1, Cholesterol side-chain cleavage enzyme, mitochondrial (Bos taurus, UniProt P00189); assay: Inhibition of bovine desmolase, cytochrome P450 11A1; NI = No Inhibition at maximum concentration tested
T1 sequence (P00189 whole entry): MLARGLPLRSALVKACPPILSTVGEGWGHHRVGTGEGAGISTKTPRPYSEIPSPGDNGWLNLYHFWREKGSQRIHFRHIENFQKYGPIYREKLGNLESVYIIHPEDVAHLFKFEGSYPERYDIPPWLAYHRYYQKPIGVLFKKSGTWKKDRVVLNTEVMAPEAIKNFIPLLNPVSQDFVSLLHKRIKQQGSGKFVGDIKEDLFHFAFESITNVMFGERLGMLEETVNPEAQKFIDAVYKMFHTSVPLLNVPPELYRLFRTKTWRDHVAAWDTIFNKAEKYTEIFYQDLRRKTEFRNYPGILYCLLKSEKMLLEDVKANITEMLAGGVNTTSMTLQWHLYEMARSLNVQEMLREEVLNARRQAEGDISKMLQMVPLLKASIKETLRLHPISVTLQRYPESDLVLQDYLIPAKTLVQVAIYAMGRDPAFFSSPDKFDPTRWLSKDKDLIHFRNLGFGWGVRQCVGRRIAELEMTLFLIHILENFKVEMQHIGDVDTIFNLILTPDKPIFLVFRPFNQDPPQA
Procedure, shortened: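 Bovine adrenal cortex mitochondrial fraction as side-chain cleavage enzyme. […] Released [14C]isocaproic acid passes through alumina, which retains the steroid; eluate radioactivity is counted. Compound tested at 5, 10, 20 and 50 μg/mL. IC50 is the concentration that halves control activity, extrapolated when above the top concentration. "None" means no inhibition at the maximum tested.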

Aromatase = target: T2, Aromatase (Homo sapiens, UniProt P11511)
T2 sequence (P11511 whole entry): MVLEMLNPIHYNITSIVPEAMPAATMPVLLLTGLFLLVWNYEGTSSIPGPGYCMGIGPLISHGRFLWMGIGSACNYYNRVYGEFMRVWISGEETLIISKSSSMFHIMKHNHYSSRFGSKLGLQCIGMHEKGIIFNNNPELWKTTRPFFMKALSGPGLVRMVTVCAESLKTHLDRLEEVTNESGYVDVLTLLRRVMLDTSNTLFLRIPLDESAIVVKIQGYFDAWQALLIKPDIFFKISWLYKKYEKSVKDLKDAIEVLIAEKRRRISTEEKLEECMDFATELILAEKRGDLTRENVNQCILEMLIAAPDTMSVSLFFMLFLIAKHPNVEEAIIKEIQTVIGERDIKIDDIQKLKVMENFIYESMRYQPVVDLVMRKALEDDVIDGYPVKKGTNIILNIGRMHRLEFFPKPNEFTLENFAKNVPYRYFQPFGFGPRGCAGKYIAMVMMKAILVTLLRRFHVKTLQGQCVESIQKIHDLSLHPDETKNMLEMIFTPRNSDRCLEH

Compound	logP [1]	IC50 [2]	IC50 (Aromatase)
CCCCN1C(=O)CCC(CC)(c2ccncc2)C1=O (stereo not given)	2.76	No inhibition	–
CC1(c2ccncc2)CCC(=O)NC1=O (stereo not given)	–	No inhibition	–
CCCCCC1(c2ccncc2)CCC(=O)NC1=O (stereo not given)	2.26	No inhibition	2.5 µM
CCCCCCN1C(=O)CCC(CC)(c2ccncc2)C1=O (stereo not given)	–	No inhibition	–
CCC1(c2ccncc2)CCC(=O)NC1=O (stereo not given) [ROGLETIMIDE]	0.58	–	–
CCN1C(=O)CCC(CC)(c2ccncc2)C1=O (stereo not given)	1.64	No inhibition	–
CCC1(c2ccncc2)CCC(=O)N(C)C1=O (stereo not given)	–	No inhibition	–
CCCN1C(=O)CCC(CC)(c2ccncc2)C1=O (stereo not given)	2.18	No inhibition	–
CCCC1(c2ccncc2)CCC(=O)NC1=O (stereo not given)	1.13	No inhibition	–
CCCCCCCC1(c2ccncc2)CCC(=O)NC1=O (stereo not given)	–	–	3.2 µM
CCCCC1(c2ccncc2)CCC(=O)NC1=O (stereo not given)	–	No inhibition	–
CCCCCCC1(c2ccncc2)CCC(=O)NC1=O (stereo not given)	2.94	No inhibition	3.6 µM
